Assay results: ChEMBL document CHEMBL1124947, “Cationic antiprotozoal drugs. Trypanocidal activity of 2-(4'-formylphenyl)imidazo[1,2-a]pyridinium guanylhydrazones and related derivatives of quaternary heteroaromatic compounds” (J Med Chem, 1990)

Legend:
Type in all cases: functional
Mus musculus [1] = assay: Trypanocidal Activity at I.C.E. value 0.74 when administered subcutaneously.
How it was run: (§1)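 Mice, in groups of five per dose, were given a standard inoculum of blood-stage T. rhodesiense that is lethal to all untreated controls, then dosed subcutaneously. Usually 11 dose levels were used (2^n × 0.42 mg/kg).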

Mus musculus [2] = assay: Trypanocidal Activity at I.C.E. value 0.60 when administered subcutaneously.; how it was run: as §1
Mus musculus [3] = assay: Trypanocidal Activity at I.C.E. value 0.61 when administered perorally.
Mus musculus [4] = assay: Trypanocidal Activity at I.C.E. value 0.63 when administered perorally.
Mus musculus [5] = assay: Trypanocidal Activity at I.C.E. value 0.94 when administered subcutaneously.; how it was run: as §1
Mus musculus [6] = assay: Trypanocidal Activity at I.C.E. value 0.57 when administered subcutaneously.; how it was run: as §1
[7] = test system: Trypanosoma brucei rhodesiense; assay: In Vitro measurement of inhibition of Leucine uptake in cell culture of Trypanosoma rhodesiense.; settings: read-out: ID50 (the source's name)
How it was run: (§2)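 Trypanosomes harvested from infected rats, cultured 3 h with several concentrations of drug, usually 0.1–100 µg/mL. Radiolabeled L-leucine uptake measured. ID50 is the concentration in µg/mL giving 50% inhibition of incorporation.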

Mus musculus [8] = assay: Trypanocidal Activity at I.C.E. value 0.56 when administered perorally.
[9] = test system: Trypanosoma brucei rhodesiense; assay: In Vitro measurement of inhibition of thymidine uptake in cell culture of Trypanosoma rhodesiense.; settings: read-out: ID50 (the source's name)
How it was run: (§3)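 Parasites harvested from infected rats and incubated 3 h across a drug concentration series, usually 0.1–100 µg/mL. Incorporation of radiolabeled thymidine measured. ID50 is the concentration (µg/mL) producing 50% inhibition.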

Mus musculus [10] = assay: Trypanocidal Activity at I.C.E. value 0.41 when administered subcutaneously.
How it was run: (§4)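 Blood-stage T. rhodesiense infection came from a standard inoculum lethal to all untreated mice. Drug was given by subcutaneous injection to groups of five mice. Survival beyond 30 days counted as cure. […] Sub-curative doses scored 0, and data were normalized at each dose.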

Mus musculus [11] = assay: Trypanocidal Activity at I.C.E. value 0.40 when administered perorally.
Mus musculus [12] = assay: Trypanocidal Activity at I.C.E. value 0.84 when administered subcutaneously.; how it was run: as §1
Mus musculus [13] = assay: Trypanocidal Activity at I.C.E. value 0.54 when administered subcutaneously.; how it was run: as §4
Mus musculus [14] = assay: Trypanocidal Activity at I.C.E. value 0.48 when administered perorally.
Mus musculus [15] = assay: Trypanocidal Activity at I.C.E. value 0.49 when administered subcutaneously.; how it was run: as §4
Mus musculus [16] = assay: Trypanocidal Activity at I.C.E. value 0.66 when administered subcutaneously.; how it was run: as §1
Mus musculus [17] = assay: Trypanocidal Activity at I.C.E. value 0.49 when administered perorally.
Mus musculus [18] = assay: Trypanocidal Activity at I.C.E. value 0.63 when administered subcutaneously.; how it was run: as §1
Mus musculus [19] = assay: Trypanocidal Activity at I.C.E. value 0.17 when administered perorally.
Mus musculus [20] = assay: Trypanocidal Activity at I.C.E. value 0.15 when administered perorally.
Mus musculus [21] = assay: Trypanocidal Activity at I.C.E. value 0.30 when administered subcutaneously.; how it was run: as §4
[22] = test system: Trypanosoma brucei rhodesiense; assay: In Vitro measurement of inhibition of thymidine uptake in cell culture of Trypanosoma rhodesiense; settings: read-out: ID50 (the source's name); how it was run: as §3
[23] = test system: Trypanosoma brucei rhodesiense; assay: In Vitro measurement of inhibition of leucine uptake in cell culture of Trypanosoma rhodesiense; settings: read-out: ID50 (the source's name); how it was run: as §2
Mus musculus [24] = assay: Trypanocidal Activity at I.C.E. value 0.79 when administered subcutaneously.; how it was run: as §1
Mus musculus [25] = assay: Trypanocidal Activity at I.C.E. value 0.55 when administered subcutaneously.; how it was run: as §1
Mus musculus [26] = assay: Trypanocidal Activity at I.C.E. value 0.4 when administered perorally.
Mus musculus [27] = assay: Trypanocidal Activity at I.C.E. value 0.47 when administered subcutaneously.; how it was run: as §4
Mus musculus [28] = assay: Trypanocidal Activity at I.C.E. value 0.24 when administered subcutaneously.; how it was run: as §4
Mus musculus [29] = assay: Trypanocidal Activity at I.C.E. value 0.06 when administered perorally.
Mus musculus [30] = assay: Trypanocidal Activity at I.C.E. value 0.48 when administered subcutaneously.; how it was run: as §4
Mus musculus [31] = assay: Trypanocidal Activity at I.C.E. value 0.47 when administered perorally.
Mus musculus [32] = assay: Trypanocidal Activity at I.C.E. value 0.36 when administered subcutaneously.

With `C[n+]1c(/C=C/c2ccc(/C=N/NC(=N)N3CCCC3)cc2)cn2ccccc21.Cc1ccc(S(=O)(=O)O)cc1.Cc1ccc(S(=O)(=O)[O-])cc1` the CD50 (Mus musculus [1]) was 0.8 mg/kg.

For `Br.C[n+]1c(COc2ccc(/C=N/NC3=NCCN3)cc2)cn2ccccc21.[Br-]`, the CD50 (Mus musculus [2]) was 0.8 mg/kg and the CD50 (Mus musculus [3]) was 6.6 mg/kg.

With `C[n+]1c(-c2ccc(/C=C/C=N/NC(=N)N)cc2)cn2ccccc21.Cc1ccc(S(=O)(=O)O)cc1.Cc1ccc(S(=O)(=O)[O-])cc1` the CD50 (Mus musculus [4]) was 6.6 mg/kg and the CD50 (Mus musculus [5]) was 0.06 mg/kg.

In the case of `Br.C[n+]1c(-c2ccc(/C=N/NC3=NCCN3)cc2)cn2ccccc21.[Br-]`, the CD50 (Mus musculus [6]) is reported as 0.8 mg/kg, the IC50 [7] is reported as 0.9 µg/mL and the CD50 (Mus musculus [8]) is reported as 13 mg/kg. The IC50 [9] was 0.8 µg/mL.

Compound `Br.Cc1ccc2n(c1)cc(/C=C/c1ccc(/C=N/NC3=NCCCN3)cc1)[n+]2C.[Br-]` has a CD50 (Mus musculus [10]) of 1.6 mg/kg.

Work on `Br.CC/N=C(\NCC)N/N=C/c1ccc(-c2cn3ccccc3[n+]2C)cc1.[Br-]` yielded a CD50 (Mus musculus [6]) of 1.6 mg/kg and a CD50 (Mus musculus [11]) of 53 mg/kg.

`Br.Cc1cccc2n1cc(/C=C/c1ccc(/C=N/NC3=NCCCN3)cc1)[n+]2C.[Br-]` showed a CD50 (Mus musculus [12]) of 0.4 mg/kg.

`Br.CNC(=N)N/N=C/c1ccc(-c2cn3ccccc3[n+]2C)cc1.[Br-]` gave a CD50 (Mus musculus [10]) of 0.8 mg/kg, an IC50 [7] of 0.7 µg/mL and an IC50 [9] of 0.5 µg/mL.

Compound `Br.Cn1cc[n+](C)c1/C=C/c1ccc(/C=N/NC2=NCCCN2)cc1.[Br-]` has a CD50 (Mus musculus [4]) of 6.6 mg/kg and a CD50 (Mus musculus [13]) of 0.8 mg/kg.

In the case of `Br.Cc1cccc2n1cc(COc1ccc(/C=N/NC(=N)N)cc1)[n+]2C.[Br-]`, the CD50 (Mus musculus [14]) is reported as 13 mg/kg and the CD50 (Mus musculus [15]) is reported as 0.8 mg/kg.

In the case of `Br.CCNC(=N)N/N=C/c1ccc(/C=C/c2cn3ccccc3[n+]2C)cc1.[Br-]`, the CD50 (Mus musculus [16]) is reported as 0.1 mg/kg.

`Br.CCNC(=N)N/N=C/c1ccc(OCc2n(C)c3ccccc3[n+]2C)cc1.[Br-]` showed a CD50 (Mus musculus [2]) of 1.6 mg/kg.

`Br.Cc1cccc2n1cc(COc1ccc(/C=N/NC(=N)NO)cc1)[n+]2C.[Br-]` gave a CD50 (Mus musculus [17]) of 13 mg/kg and a CD50 (Mus musculus [1]) of 0.8 mg/kg.

In the case of `CCCCSc1ccc2n(c1)cc(-c1ccc(/C=N/NC(=N)N3CCCC3)cc1)[n+]2C.Cc1ccc(S(=O)(=O)O)cc1.Cc1ccc(S(=O)(=O)[O-])cc1`, the CD50 (Mus musculus [18]) is reported as 3.3 mg/kg and the CD50 (Mus musculus [19]) is reported as 212 mg/kg.

Work on `Br.CC/N=C(\NCC)N/N=C/c1ccc(C[n+]2cn(C)c3ccccc32)cc1.[Br-]` yielded a CD50 (Mus musculus [20]) of 424 mg/kg and a CD50 (Mus musculus [21]) of 13 mg/kg.

`CC(=O)Nc1ccc2n(c1)cc(-c1ccc(/C=N/NC(=N)N)cc1)[n+]2C.Cc1ccc(S(=O)(=O)O)cc1.Cc1ccc(S(=O)(=O)[O-])cc1` showed an IC50 [22] of 1.5 µg/mL, an IC50 [23] greater than 10 µg/mL and a CD50 (Mus musculus [24]) of 0.4 mg/kg.

In the case of `Cc1ccc(S(=O)(=O)O)cc1.Cc1ccc(S(=O)(=O)[O-])cc1.Cc1ccn2cc(-c3ccc(/C=N/NC(=N)N)cc3)[n+](C)c2c1`, the CD50 (Mus musculus [25]) is reported as 1.6 mg/kg and the IC50 [9] is reported as 1 µg/mL.

`C[n+]1ccc(COc2ccc(/C=N/NC(=N)N3CCCC3)cc2)cc1.Cc1ccc(S(=O)(=O)O)cc1.Cc1ccc(S(=O)(=O)[O-])cc1` showed an IC50 [22] of 9.3 µg/mL, a CD50 (Mus musculus [26]) of 424 mg/kg and a CD50 (Mus musculus [27]) of 0.8 mg/kg. It also gave an IC50 [23] of 13.6 µg/mL.

`Cc1ccc(S(=O)(=O)O)cc1.Cc1ccc(S(=O)(=O)[O-])cc1.Cc1ccc2n(c1)cc(-c1ccc(/C=C/C=N/NC(=N)N)cc1)[n+]2C` gave a CD50 (Mus musculus [28]) of 106 mg/kg and a CD50 (Mus musculus [29]) of 424 mg/kg.

`Br.C[n+]1cccc(COc2ccc(/C=N/NC(=N)N3CCCC3)cc2)c1.[Br-]` showed an IC50 [22] of 0.3 µg/mL, a CD50 (Mus musculus [26]) of 26 mg/kg and a CD50 (Mus musculus [27]) of 0.8 mg/kg. For the same compound, the IC50 [23] was 0.8 µg/mL.

`Br.Cc1ccn2cc(-c3ccc(/C=N/NC(=N)N4CCCC4)cc3)[n+](C)c2c1.[Br-]` gave a CD50 (Mus musculus [30]) of 0.1 mg/kg and a CD50 (Mus musculus [31]) of 13 mg/kg.

Work on `Br.C[n+]1c(COc2ccc(/C=N/NC(=N)N3CCCC3)cc2)cn2ccccc21.[Br-]` yielded a CD50 (Mus musculus [32]) of 0.8 mg/kg and a CD50 (Mus musculus [31]) of 26 mg/kg.
